# From ChEMBL document CHEMBL1149173, “Design, synthesis, and biological evaluation of hybrid molecules containing alpha-methylene-gamma-butyrolactones and polypyrrole minor groove binders” (J Med Chem, 2004)
# Columns and labels:
# Format in all cases: functional, cell-based
# CCRF-CEM = experiment: Inhibitory concentration required to inhibit human T-lymphoblast CEM cells proliferation
# How it was run: (§1)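 Human T-lymphocyte cells seeded at 300000–500000 cells/mL and mixed 1:1 with serial compound dilutions. Incubated 3 days at 37 °C, then cell number counted with a Coulter counter. IC50 taken as the concentration giving 50% inhibition of proliferation, as mean ± SE from dose–response curves of at least three independent experiments.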
# FM3A = experiment: Inhibitory concentration required to inhibit murine mammary carcinoma FM3A cells proliferation; settings: Mus musculus
# How it was run: (§2)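 Murine cells were suspended at 300000–500000 cells/mL and added 1:1 to wells holding serial dilutions of compound. Cells were counted by Coulter counter after 2 days at 37 °C. IC50 is the concentration inhibiting cell proliferation by 50%, given as mean ± SE from dose–response curves of at least three independent experiments.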
# L1210 = experiment: Inhibitory concentration required to inhibit murine leukemia L1210 cells proliferation; settings: Mus musculus; how it was run: as §2
# MOLT-4 = experiment: Inhibitory concentration required to inhibit human T-lymphoblast Molt4 cells proliferation; how it was run: as §1
SMILES,IC50 (CCRF-CEM) [µM],IC50 (FM3A) [µM],IC50 (L1210) [µM],IC50 (MOLT-4) [µM]
C=C1CC(C)(COc2cc(C(=O)O)n(C)n2)OC1=O (stereo unspecified),402,755,522,746
C=C1CC(COc2cc(C(=O)O)n(C)n2)(c2ccc(Cl)cc2)OC1=O (stereo unspecified),57.9,99.2,13,46.9
C=C1CC(COc2cc(C(=O)O)n(C)n2)(c2ccccc2)OC1=O (stereo unspecified),174,189,107,189
C=C1CC(COc2cc(C(=O)O)n(C)n2)(c2ccc(-c3ccccc3)cc2)OC1=O (stereo unspecified),18.5,42,14.8,9.4
